{"source": "ChEMBL document CHEMBL4340529", "about": "“Selective degradation of CDK6 by a palbociclib based PROTAC” (Bioorg Med Chem Lett, 2019)", "key": {"[1]": {"target": "T1, Protein cereblon/Cyclin-dependent kinase 6 (Homo sapiens) (UniProt Q00534+Q96SW2)", "T1 sequence (Q00534 whole entry, looked up)": "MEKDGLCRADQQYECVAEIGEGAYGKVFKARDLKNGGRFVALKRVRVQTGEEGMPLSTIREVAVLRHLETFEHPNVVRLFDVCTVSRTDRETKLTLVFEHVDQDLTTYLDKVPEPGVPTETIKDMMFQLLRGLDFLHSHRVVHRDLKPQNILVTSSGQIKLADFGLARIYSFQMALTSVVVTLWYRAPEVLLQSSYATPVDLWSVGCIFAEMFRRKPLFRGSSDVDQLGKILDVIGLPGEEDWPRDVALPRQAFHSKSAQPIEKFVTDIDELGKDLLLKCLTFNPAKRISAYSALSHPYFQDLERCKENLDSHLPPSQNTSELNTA", "T1 sequence (Q96SW2 whole entry, looked up)": "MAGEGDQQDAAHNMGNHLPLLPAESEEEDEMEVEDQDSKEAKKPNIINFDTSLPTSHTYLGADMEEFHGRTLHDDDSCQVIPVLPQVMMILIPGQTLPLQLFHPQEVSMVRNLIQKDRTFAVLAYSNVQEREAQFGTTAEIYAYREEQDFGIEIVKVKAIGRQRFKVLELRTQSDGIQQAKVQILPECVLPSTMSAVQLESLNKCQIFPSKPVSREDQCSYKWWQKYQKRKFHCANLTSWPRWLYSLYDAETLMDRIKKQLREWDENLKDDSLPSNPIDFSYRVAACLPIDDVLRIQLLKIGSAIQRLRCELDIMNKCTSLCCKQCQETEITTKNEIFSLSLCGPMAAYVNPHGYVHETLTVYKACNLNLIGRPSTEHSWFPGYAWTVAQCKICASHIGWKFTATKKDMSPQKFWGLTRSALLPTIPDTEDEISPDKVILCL", "test": "Induction of CRBN-mediated CDK6 degradation in human MIAPaCa2 cells at 0.5 uM measured after 4 hrs by western blot analysis", "assay_type": "cell-based", "procedure,_shortened": "(§1)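 MiaPaCa2 cells treated with degrader analogs at 0.5 μM for 4 h; lysates analysed by Western blot for CDK4, CDK6 and RB.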"}, "[2]": {"target": "T2, Protein cereblon/Cyclin-dependent kinase 4 (Homo sapiens) (UniProt P11802+Q96SW2)", "T2 sequence (P11802 2-303 limits assumed)": "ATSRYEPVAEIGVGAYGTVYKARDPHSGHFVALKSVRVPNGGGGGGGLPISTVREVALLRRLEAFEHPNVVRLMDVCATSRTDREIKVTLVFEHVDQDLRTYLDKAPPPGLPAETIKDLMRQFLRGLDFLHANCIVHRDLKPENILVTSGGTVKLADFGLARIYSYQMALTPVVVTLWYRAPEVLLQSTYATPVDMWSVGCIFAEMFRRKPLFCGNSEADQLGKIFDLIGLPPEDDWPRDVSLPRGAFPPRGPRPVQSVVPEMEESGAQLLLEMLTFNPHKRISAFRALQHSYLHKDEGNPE", "T2 sequence (Q96SW2 whole entry partner)": "as the sequence (Q96SW2 whole entry, looked up) above", "test": "Induction of CRBN-mediated CDK4 degradation in human MIAPaCa2 cells at 0.5 uM measured after 4 hrs by western blot analysis", "assay_type": "cell-based", "procedure,_shortened": "as §1"}, "[3]": {"target": "Protein cereblon/Cyclin-dependent kinase 2 (Homo sapiens) (UniProt P24941+Q96SW2)", "test": "Induction of CRBN-mediated CDK2 degradation in human MIAPaCa2 cells at 0.5 uM measured after 24 hrs by western blot analysis", "assay_type": "cell-based", "procedure,_shortened": "(§2)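 MiaPaCa2 cells exposed to 0.5 μM of each degrader analog for 24 h; lysates immunoblotted for CDK2, CDK5, CDK7 and CDK9 within a kinase panel.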"}, "[4]": {"target": "Protein cereblon/Cyclin-dependent kinase 5 (Homo sapiens) (UniProt Q00535+Q96SW2)", "sequence (Q00535 whole entry, looked up)": "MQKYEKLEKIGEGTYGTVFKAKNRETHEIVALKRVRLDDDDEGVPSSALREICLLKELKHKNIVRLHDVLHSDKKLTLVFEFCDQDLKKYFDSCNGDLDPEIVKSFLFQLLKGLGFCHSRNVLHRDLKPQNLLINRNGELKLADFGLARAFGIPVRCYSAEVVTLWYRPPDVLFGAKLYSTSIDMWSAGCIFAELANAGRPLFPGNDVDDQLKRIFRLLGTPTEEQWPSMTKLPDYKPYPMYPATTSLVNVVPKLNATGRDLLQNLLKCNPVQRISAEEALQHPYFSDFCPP", "sequence (Q96SW2 whole entry, looked up)": "as the sequence (Q96SW2 whole entry, looked up) above", "test": "Induction of CRBN-mediated CDK5 degradation in human MIAPaCa2 cells at 0.5 uM measured after 24 hrs by western blot analysis", "assay_type": "cell-based", "procedure,_shortened": "as §2"}, "[5]": {"target": "Protein cereblon/Cyclin-dependent kinase 7 (Homo sapiens) (UniProt P50613+Q96SW2)", "sequence (P50613 whole entry, looked up)": "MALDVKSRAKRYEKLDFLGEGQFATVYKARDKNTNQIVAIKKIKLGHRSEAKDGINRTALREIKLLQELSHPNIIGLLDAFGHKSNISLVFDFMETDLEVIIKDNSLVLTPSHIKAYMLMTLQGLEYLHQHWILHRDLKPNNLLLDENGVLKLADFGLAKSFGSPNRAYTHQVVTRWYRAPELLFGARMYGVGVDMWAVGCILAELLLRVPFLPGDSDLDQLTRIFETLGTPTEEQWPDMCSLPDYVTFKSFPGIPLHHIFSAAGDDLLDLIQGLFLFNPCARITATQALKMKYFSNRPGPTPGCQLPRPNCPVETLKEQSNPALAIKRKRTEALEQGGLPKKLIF", "sequence (Q96SW2 whole entry, looked up)": "as the sequence (Q96SW2 whole entry, looked up) above", "test": "Induction of CRBN-mediated CDK7 degradation in human MIAPaCa2 cells at 0.5 uM measured after 24 hrs by western blot analysis", "assay_type": "cell-based", "procedure,_shortened": "as §2"}, "[6]": {"target": "Protein cereblon/Cyclin-dependent kinase 9 (Homo sapiens) (UniProt P50750+Q96SW2)", "sequence (P50750 whole entry, looked up)": "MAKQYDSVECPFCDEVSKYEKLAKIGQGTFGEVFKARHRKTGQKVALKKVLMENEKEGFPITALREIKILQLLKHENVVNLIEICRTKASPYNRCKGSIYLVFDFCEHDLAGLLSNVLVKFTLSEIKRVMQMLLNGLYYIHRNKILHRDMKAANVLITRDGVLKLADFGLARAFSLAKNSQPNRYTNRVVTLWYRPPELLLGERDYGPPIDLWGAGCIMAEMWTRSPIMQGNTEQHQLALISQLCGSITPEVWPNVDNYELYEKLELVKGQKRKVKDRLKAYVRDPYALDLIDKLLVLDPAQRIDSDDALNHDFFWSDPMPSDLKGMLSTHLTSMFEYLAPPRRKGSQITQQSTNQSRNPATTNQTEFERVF", "sequence (Q96SW2 whole entry, looked up)": "as the sequence (Q96SW2 whole entry, looked up) above", "test": "Induction of CRBN-mediated CDK9 degradation in human MIAPaCa2 cells at 0.5 uM measured after 24 hrs by western blot analysis", "assay_type": "cell-based", "procedure,_shortened": "as §2"}, "[7]": {"target": "Protein cereblon/Retinoblastoma-associated protein (Homo sapiens) (UniProt P06400+Q96SW2)", "sequence (P06400 whole entry, looked up)": "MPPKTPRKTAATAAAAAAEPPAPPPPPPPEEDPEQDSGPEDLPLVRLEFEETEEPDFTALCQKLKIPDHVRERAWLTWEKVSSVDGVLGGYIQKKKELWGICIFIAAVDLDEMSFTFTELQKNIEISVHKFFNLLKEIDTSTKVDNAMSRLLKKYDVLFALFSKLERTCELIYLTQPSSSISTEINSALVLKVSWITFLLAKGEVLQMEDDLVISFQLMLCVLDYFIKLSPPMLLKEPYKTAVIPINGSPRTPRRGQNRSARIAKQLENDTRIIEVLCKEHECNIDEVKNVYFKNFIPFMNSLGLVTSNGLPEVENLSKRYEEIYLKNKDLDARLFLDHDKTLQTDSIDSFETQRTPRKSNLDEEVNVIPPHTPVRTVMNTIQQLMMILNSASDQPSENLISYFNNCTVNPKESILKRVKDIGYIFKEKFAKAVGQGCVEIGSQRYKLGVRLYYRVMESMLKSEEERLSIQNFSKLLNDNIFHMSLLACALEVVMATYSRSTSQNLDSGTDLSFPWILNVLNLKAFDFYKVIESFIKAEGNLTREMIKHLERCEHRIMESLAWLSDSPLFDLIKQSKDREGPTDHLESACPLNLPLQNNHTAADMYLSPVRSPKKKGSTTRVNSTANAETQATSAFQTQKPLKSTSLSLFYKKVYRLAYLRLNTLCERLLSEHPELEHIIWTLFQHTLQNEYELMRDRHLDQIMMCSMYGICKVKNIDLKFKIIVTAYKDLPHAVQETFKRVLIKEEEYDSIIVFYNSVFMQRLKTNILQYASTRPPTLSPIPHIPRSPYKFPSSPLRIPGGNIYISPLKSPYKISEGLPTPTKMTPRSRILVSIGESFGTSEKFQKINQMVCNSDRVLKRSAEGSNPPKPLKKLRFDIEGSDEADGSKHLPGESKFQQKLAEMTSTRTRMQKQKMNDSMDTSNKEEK", "sequence (Q96SW2 whole entry, looked up)": "as the sequence (Q96SW2 whole entry, looked up) above", "test": "Induction of CRBN-mediated RB degradation in human MIAPaCa2 cells at 0.5 uM measured after 4 hrs by western blot analysis", "assay_type": "cell-based", "procedure,_shortened": "as §1"}, "[8]": {"target": "Protein cereblon/Cyclin-dependent kinase 6/G1/S-specific cyclin-D3 (Homo sapiens) (UniProt P30281+Q00534+Q96SW2)", "sequence (P30281 whole entry, looked up)": "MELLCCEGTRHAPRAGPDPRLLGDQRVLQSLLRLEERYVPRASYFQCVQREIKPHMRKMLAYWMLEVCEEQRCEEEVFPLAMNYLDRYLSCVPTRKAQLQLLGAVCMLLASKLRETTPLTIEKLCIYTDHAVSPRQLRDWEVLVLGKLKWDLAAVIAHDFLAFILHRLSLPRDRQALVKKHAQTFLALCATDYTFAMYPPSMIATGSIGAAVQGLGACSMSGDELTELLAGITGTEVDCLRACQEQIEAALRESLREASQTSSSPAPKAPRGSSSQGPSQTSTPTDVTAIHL", "sequence (Q00534 whole entry, looked up)": "as the sequence (Q00534 whole entry, looked up) above", "sequence (Q96SW2 whole entry, looked up)": "as the sequence (Q96SW2 whole entry, looked up) above", "test": "Induction of CRBN-mediated CDK6/cyclin D3 (unknown origin) degradation", "assay_type": "protein assay"}, "[9]": {"target": "T1, Protein cereblon/Cyclin-dependent kinase 6 (Homo sapiens)", "test": "Induction of CRBN-mediated CDK6 degradation in human MIAPaCa2 cells at 0.15 to 5 uM measured after 4 hrs by Western blot analysis", "assay_type": "cell-based"}, "[10]": {"target": "T1, Protein cereblon/Cyclin-dependent kinase 6 (Homo sapiens)", "test": "Induction of CRBN-mediated CDK6 degradation in human MIAPaCa2 cells at 0.1 uM measured after 4 hrs by Western blot analysis", "assay_type": "cell-based", "procedure,_shortened": "(§3)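 Dose-response in MiaPaCa2 cells: graded degrader concentrations for 4 h and for 24 h; CDK4 and CDK6 read by immunoblot.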"}, "[11]": {"target": "T1, Protein cereblon/Cyclin-dependent kinase 6 (Homo sapiens)", "test": "Induction of CRBN-mediated CDK6 degradation in human MIAPaCa2 cells at 0.1 uM measured after 24 hrs by western blot analysis", "assay_type": "cell-based", "procedure,_shortened": "as §3"}, "[12]": {"target": "T2, Protein cereblon/Cyclin-dependent kinase 4 (Homo sapiens)", "test": "Induction of CRBN-mediated CDK4 degradation in human MIAPaCa2 cells at 0.1 uM measured after 4 hrs by western blot analysis", "assay_type": "cell-based", "procedure,_shortened": "as §3"}, "[13]": {"target": "T2, Protein cereblon/Cyclin-dependent kinase 4 (Homo sapiens)", "test": "Induction of CRBN-mediated CDK4 degradation in human MIAPaCa2 cells at 0.1 uM measured after 24 hrs by western blot analysis", "assay_type": "cell-based", "procedure,_shortened": "as §3"}, "[14]": {"target": "T1, Protein cereblon/Cyclin-dependent kinase 6 (Homo sapiens)", "test": "Induction of CRBN-mediated CDK6 degradation in human HPNE cells at 0.1 uM measured after 4 hrs by Western blot analysis", "assay_type": "cell-based", "procedure,_shortened": "(§4)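 HPNE cells given a range of degrader concentrations and harvested at 4 h and at 24 h; CDK4 and CDK6 levels read by Western blot.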"}, "[15]": {"target": "T1, Protein cereblon/Cyclin-dependent kinase 6 (Homo sapiens)", "test": "Induction of CRBN-mediated CDK6 degradation in human HPNE cells at 0.1 uM measured after 24 hrs by western blot analysis", "assay_type": "cell-based", "procedure,_shortened": "as §4"}, "[16]": {"target": "T2, Protein cereblon/Cyclin-dependent kinase 4 (Homo sapiens)", "test": "Induction of CRBN-mediated CDK4 degradation in human HPNE cells at 0.1 uM measured after 4 hrs by western blot analysis", "assay_type": "cell-based", "procedure,_shortened": "as §4"}, "[17]": {"target": "T2, Protein cereblon/Cyclin-dependent kinase 4 (Homo sapiens)", "test": "Induction of CRBN-mediated CDK4 degradation in human HPNE cells at 0.1 uM measured after 24 hrs by western blot analysis", "assay_type": "cell-based", "procedure,_shortened": "as §4"}, "[18]": {"target": "T1, Protein cereblon/Cyclin-dependent kinase 6 (Homo sapiens)", "test": "Induction of CRBN-mediated CDK6 degradation in human MIAPaCa2 cells at 5 to 10 uM measured after 4 hrs by western blot analysis", "assay_type": "cell-based"}, "[19]": {"target": "T1, Protein cereblon/Cyclin-dependent kinase 6 (Homo sapiens)", "test": "Induction of CRBN-mediated CDK6 degradation in human HPNE cells at 5 to 10 uM measured after 4 hrs by Western blot analysis", "assay_type": "cell-based"}, "[20]": {"target": "T1, Protein cereblon/Cyclin-dependent kinase 6 (Homo sapiens)", "test": "Induction of CRBN-mediated CDK6 degradation in human MIAPaCa2 cells at 500 nM by Western blot analysis", "assay_type": "cell-based", "conditions": "TDE = time-dependent effect"}, "[21]": {"target": "T1, Protein cereblon/Cyclin-dependent kinase 6 (Homo sapiens)", "test": "Induction of CRBN-mediated CDK6 degradation in human HPNE cells at 500 nM by Western blot analysis", "assay_type": "cell-based", "conditions": "TDE = time-dependent effect"}, "[22]": {"target": "T1, Protein cereblon/Cyclin-dependent kinase 6 (Homo sapiens)", "test": "Induction of CRBN-mediated CDK6 degradation in human MIAPaCa2 cells at 1 uM measured after 24 hrs by western blot analysis", "assay_type": "cell-based"}, "[23]": {"target": "T1, Protein cereblon/Cyclin-dependent kinase 6 (Homo sapiens)", "test": "Induction of CRBN-mediated CDK6 degradation in human MIAPaCa2 cells at 1 uM measured after 24 hrs in presence of palbociclib by western blot analysis", "assay_type": "cell-based", "procedure,_shortened": "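Competition test: MiaPaCa2 cells incubated 24 h with palbociclib 10 µM, degrader 1 µM, or both together; lysates probed for CDK4 and CDK6 by Western blot.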"}, "[24]": {"target": "T1, Protein cereblon/Cyclin-dependent kinase 6 (Homo sapiens)", "test": "Induction of CRBN-mediated CDK6 degradation in human MIAPaCa2 cells at 1 uM measured after 24 hrs in presence of pomalidomide by Western blot analysis", "assay_type": "cell-based", "procedure,_shortened": "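CRBN-ligand competition in MiaPaCa2 cells: pomalidomide 0.1–10 µM given alone or with degrader 1 µM for 24 h; lysates immunoblotted for CDK6.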"}, "[25]": {"target": "T1, Protein cereblon/Cyclin-dependent kinase 6 (Homo sapiens)", "test": "Induction of CRBN-mediated CDK6 degradation in human MIAPaCa2 cells at 1 uM measured after 8 hrs in presence of proteasome inhibitor MG132 by Western blot analysis", "assay_type": "cell-based"}, "[26]": {"test": "Induction of CRBN-mediated CDK4/cyclin D1 (unknown origin) degradation", "conditions": "Homo sapiens"}}, "note": "The source made the active and inactive calls. The rule behind the calls is not given here."}
{"smiles": "CC(=O)c1c(C)c2cnc(Nc3ccc(N4CCN(CC(=O)NCCCCCCCCNc5cccc6c5C(=O)N(C5CCC(=O)NC5=O)C6=O)CC4)cn3)nc2n(C2CCCC2)c1=O", "note": "(stereo not drawn)", "values": [{"measurement": "Activity", "setting": "[1]", "value": "Active"}]}
{"smiles": "CC(=O)c1c(C)c2cnc(Nc3ccc(N4CCN(CCOCCOCCOc5cccc6c5C(=O)N(C5CCC(=O)NC5=O)C6=O)CC4)cn3)nc2n(C2CCCC2)c1=O", "note": "(stereo not drawn)", "values": [{"measurement": "Activity", "setting": "[1]", "value": "Active"}, {"measurement": "Activity", "setting": "[2]", "value": "Active"}]}
{"smiles": "CC(=O)c1c(C)c2cnc(Nc3ccc(N4CCN(CC(=O)NCCCCNc5cccc6c5C(=O)N(C5CCC(=O)NC5=O)C6=O)CC4)cn3)nc2n(C2CCCC2)c1=O", "note": "(stereo not drawn)", "values": [{"measurement": "Activity", "setting": "[1]", "value": "Active"}, {"measurement": "Activity", "setting": "[2]", "value": "Active"}]}
{"smiles": "CC(=O)c1c(C)c2cnc(Nc3ccc(N4CCN(CC(=O)NCCCOCCOCCOCCCNc5cccc6c5C(=O)N(C5CCC(=O)NC5=O)C6=O)CC4)cn3)nc2n(C2CCCC2)c1=O", "note": "(stereo not drawn)", "values": [{"measurement": "Activity", "setting": "[1]", "value": "Active"}, {"measurement": "Activity", "setting": "[2]", "value": "inactive"}, {"measurement": "Activity", "setting": "[3]", "value": "inactive"}, {"measurement": "Activity", "setting": "[4]", "value": "inactive"}, {"measurement": "Activity", "setting": "[5]", "value": "inactive"}, {"measurement": "Activity", "setting": "[6]", "value": "inactive"}, {"measurement": "Activity", "setting": "[7]", "value": "inactive"}, {"measurement": "Activity", "setting": "[8]", "value": 6.61, "unit": "nM"}, {"measurement": "Activity", "setting": "[9]", "value": "Active"}, {"measurement": "Activity", "setting": "[10]", "value": "Active"}, {"measurement": "Activity", "setting": "[11]", "value": "Active"}, {"measurement": "Activity", "setting": "[12]", "value": "inactive"}, {"measurement": "Activity", "setting": "[13]", "value": "inactive"}, {"measurement": "Activity", "setting": "[14]", "value": "Active"}, {"measurement": "Activity", "setting": "[15]", "value": "Active"}, {"measurement": "Activity", "setting": "[16]", "value": "inactive"}, {"measurement": "Activity", "setting": "[17]", "value": "inactive"}, {"measurement": "Activity", "setting": "[18]", "value": "Active"}, {"measurement": "Activity", "setting": "[19]", "value": "Active"}, {"measurement": "Activity", "setting": "[20]", "value": "Tde"}, {"measurement": "Activity", "setting": "[21]", "value": "Tde"}, {"measurement": "Activity", "setting": "[22]", "value": "Active"}, {"measurement": "Activity", "setting": "[23]", "value": "inactive"}, {"measurement": "Activity", "setting": "[24]", "value": "inactive"}, {"measurement": "Activity", "setting": "[25]", "value": "inactive"}, {"measurement": "Activity", "setting": "[26]", "value": "< 1.5", "unit": "nM"}]}
{"smiles": "CC(=O)c1c(C)c2cnc(Nc3ccc(N4CCN(CCCCCC(=O)Nc5cccc6c5C(=O)N(C5CCC(=O)NC5=O)C6=O)CC4)cn3)nc2n(C2CCCC2)c1=O", "note": "(stereo not drawn)", "values": [{"measurement": "Activity", "setting": "[1]", "value": "Active"}, {"measurement": "Activity", "setting": "[2]", "value": "Active"}]}
